Experimental findings from BindingDB's records for doi:10.1021/jm960074e (National Cancer Institute-Bethesda, 1996) are described below.

The assay has as its target Integrase (Human immunodeficiency virus 1, UniProt Q7ZJM1). The assay can be described thus: Inhibitory activity against HIV-1 integrase. An outline of the steps: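 Purified recombinant wild-type HIV-1 integrase, 200 nM final, preincubated with inhibitor for 30 min at 30 °C. Buffer: 25 mM MOPS pH 7.2, 7.5 mM MnCl2, 50 mM NaCl, 10% DMSO, 10% glycerol, BSA, DTT, 2-mercaptoethanol. Then 20 nM 5'-32P-labeled 21mer U5 duplex added for 60 min. Products run on denaturing 20% polyacrylamide gel and quantified by phosphorimager.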

For orientation: IC50 means the concentration that inhibits the measured activity by half.

Chain of Integrase (Q7ZJM1 whole entry): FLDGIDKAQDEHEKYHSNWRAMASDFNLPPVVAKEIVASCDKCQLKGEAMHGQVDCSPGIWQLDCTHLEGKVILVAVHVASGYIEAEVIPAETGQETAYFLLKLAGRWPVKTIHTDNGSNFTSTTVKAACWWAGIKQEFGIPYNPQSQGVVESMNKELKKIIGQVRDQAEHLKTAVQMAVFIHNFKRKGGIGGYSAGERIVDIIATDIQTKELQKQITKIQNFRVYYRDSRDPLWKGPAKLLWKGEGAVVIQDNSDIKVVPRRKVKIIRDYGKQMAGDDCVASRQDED

`O=C1C(=O)C(Sc2ccccc2)C(=O)c2ccccc21` (stereo not given) [NSC-108029] yielded an IC50 above 100 µM.
Regarding `O=C1Oc2ccccc2C(O)C1Cc1c(O)c2ccccc2oc1=O` (stereo not given) [NSC-41834], the IC50 is above 100 µM.
In turn, `CC(=O)c1cccc(NC(=O)C(=O)c2c(O)c3ccccc3oc2=O)c1` [N-(3-Acetyl-phenyl)-2-(4-hydroxy-2-oxo-2H-chromen-3-yl)-2-oxo-acetamide] registered a half-inhibitory concentration (IC50) above 100 µM.
`CC(=C1C(=O)C(=O)c2ccccc2C1=O)c1c(O)c(O)c2ccccc2c1O` [2-hydroxy-3-[1-(3-hydroxy-1,4-dioxo-1,4-dihydro-2-naphthalenyl)ethyl]-1,4-dihydro-1,4-naphthalenedione]: the IC50 was above 100 µM.
The value for `CN(C)c1ccc(C(=C2C(=O)C(=O)c3ccccc3C2=O)c2c(O)c(O)c3ccccc3c2O)cc1` [NSC-92203] was above 100 µM; that for `O=C1C(=O)c2ccccc2C(=O)C1=C(c1ccc(Cl)cc1)c1c(O)c(O)c2ccccc2c1O` [2-[4-chlorophenyl(3-hydroxy-1,4-dioxo-1,4-dihydro-2-naphthalenyl)methyl]-3-hydroxy-1,4-dihydro-1,4-naphthalenedione] was above 100 µM; that for `CCOc1ccc(C(=C2C(=O)C(=O)c3ccccc3C2=O)c2c(O)c(O)c3ccccc3c2O)cc1OC` [2-[4-ethoxy-3-methoxyphenyl(3-hydroxy-1,4-dioxo-1,4-dihydro-2-naphthalenyl)methyl]-3-hydroxy-1,4-dihydro-1,4-naphthalenedione] was 100 µM.
Molecule `O=C(c1cccc([N+](=O)[O-])c1)c1c(O)c2ccccc2oc1=O` [NSC-133800] yielded an IC50 above 100 µM.
Consider `Cc1ccc(S(=O)(=O)NN=C(CCN2CCCC2)CC(c2ccccc2)c2c(O)c3ccccc3oc2=O)cc1` (stereo not given) [NSC-647410], for which the IC50 was above 100 µM.
The value for `COc1cc(C(=C2C(=O)C(=O)c3ccccc3C2=O)c2c(O)c(O)c3ccccc3c2O)cc(OC)c1OC` [NSC-117278] was above 100 µM.
